Experimental data from PMC3773219 (Biochemistry, 2013).
Values belong to the molecule of their own block, whether it stands above or below them.

Assays:
[1] = target: Pim1 (Homo sapiens, UniProt P11309); experiment: Enzyme coupled kinase assay, Pim1; type: biochemical; settings: for reduction of Pim1 activity: relative to consensus peptide 2 (kcat/KM)
Method in brief: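 His6-tagged human Pim1 was expressed in E. coli and purified on Ni-NTA. It was treated with alkaline phosphatase, and phospho and non-phospho forms were separated on Q-Sepharose. The coupled PK/LDH assay ran at room temperature with 20 mM MgCl2, 100 mM Tris pH 7.4, 1 mM ATP, 1 mM PEP, 0.2 mM NADH and 0–2400 μM peptide or PTP-PEST catalytic domain (aa 5–300). It was started with 40–1200 nM Pim1, read at A340, and initial rates were fitted for kcat, KM and/or kcat/KM.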

[2] = system: native Csk; settings: cited from earlier work
[3] = target: GST-Csk (Homo sapiens, UniProt P41240); experiment: Enzyme coupled kinase assay, GST-Csk; type: biochemical; settings: kcat/KM with GST-Csk relative to peptide 16
Method in brief: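 GST-tagged wild-type human Csk was expressed in E. coli DH5α and purified on glutathione-Sepharose. The pyruvate kinase/lactate dehydrogenase coupled assay ran at room temperature in 100 mM Tris pH 7.4 with 5 mM MnCl2, 5 mM NaCl, 5 mM KCl, 10 mM DTT, 1 mM ATP, 1 mM PEP, 0.2 mM NADH and 0–2400 μM peptide. It was started with 1–3 μM GST-Csk and A340 followed continuously. Initial rates (<2 min) were fitted to Michaelis-Menten or V = kcat[E][S]/KM.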

[4] = target: T1, MKK6 (Homo sapiens, UniProt P52564, S207E/T211E); experiment: Kinase assay by HPLC, MKK6; type: biochemical; settings: peptide as MKK6 substrate
T1 sequence (P52564 1-334 S207E/T211E): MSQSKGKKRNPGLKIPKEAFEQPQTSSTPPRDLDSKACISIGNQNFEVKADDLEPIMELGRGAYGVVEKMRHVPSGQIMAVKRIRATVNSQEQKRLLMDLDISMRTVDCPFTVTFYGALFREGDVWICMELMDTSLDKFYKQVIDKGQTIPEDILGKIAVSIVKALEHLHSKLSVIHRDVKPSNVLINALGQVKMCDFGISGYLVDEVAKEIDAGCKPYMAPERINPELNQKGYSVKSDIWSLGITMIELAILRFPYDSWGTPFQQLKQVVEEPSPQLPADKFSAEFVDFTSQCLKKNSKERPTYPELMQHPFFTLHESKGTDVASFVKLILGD

[5] = system: protein kinases; settings: cited from earlier work

Chain of Pim1 (P11309 whole entry, the tested form may be a part): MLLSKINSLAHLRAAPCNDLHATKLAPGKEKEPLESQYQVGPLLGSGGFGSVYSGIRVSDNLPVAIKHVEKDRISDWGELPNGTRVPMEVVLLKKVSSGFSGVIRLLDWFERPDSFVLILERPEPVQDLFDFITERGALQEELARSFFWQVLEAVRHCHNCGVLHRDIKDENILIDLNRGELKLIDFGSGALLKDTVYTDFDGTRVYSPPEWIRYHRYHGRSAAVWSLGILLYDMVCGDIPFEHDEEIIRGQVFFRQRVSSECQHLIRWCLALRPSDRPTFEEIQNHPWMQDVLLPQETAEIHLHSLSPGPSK

Molecule: Ac-KKKKEEIYFFF-NH2 [Peptide 16, reference compound]
kcat/KM ([2]; native Csk, previously reported): 6050 M⁻¹ s⁻¹

Molecule: Lck: Csk protein substrate
kcat/KM of Csk protein substrates ([2]; protein substrates of Csk): 200000 M⁻¹ s⁻¹

Molecule: Nc1ncnc2c1ncn2[C@@H]1O[C@H](COP(=O)(O)OP(=O)(O)OP(O)(O)=S)[C@@H](O)[C@H]1O [[γ-S]ATP, adenosine 5′-O-(3-thio)triphosphate]
decrease of catalytic activity of kinases on substitution of [γ-S]ATP for ATP [5]: 15–30 fold

B1: PTP-PEST: non-receptor protein tyrosine phosphatase; recombinant catalytic domain of human PTP-PEST (amino acids 5–300) (protein, UniProt Q05209 5-300, looked up, fragment)
chain: EILRKFIQRVQAMKSPDHNGEDNFARDFMRLRRLSTKYRTEKIYPTATGEKEENVKKNRYKDILPFDHSRVKLTLKTPSQDSDYINANFIKGVYGPKAYVATQGPLANTVIDFWRMIWEYNVVIIVMACREFEMGRKKCERYWPLYGEDPITFAPFKISCEDEQARTDYFIRTLLLEFQNESRRLYQFHYVNWPDHDVPSSFDSILDMISLMRKYQEHEDVPICIHCSAGCGRTGAICAIDYTWNLLKAGKIPEEFNVFNLIQEMRTQRHSAVQTKEQYELVHRAIAQLFEKQLQL
modifications: catalytic domain GST tag
kcat/KM ([1]; recombinant PTP-PEST protein as Pim1 substrate, enzyme-coupled assay): 34000 M⁻¹ s⁻¹

Other lines, results leading:

effect of substitution on Pim1 activity ([1]; relative to consensus peptide 2): abolished the Pim1 activity
Molecule: AYAHPTGMYY [Peptide 5]

reduction of Pim1 activity [1]: 620 fold
Molecule: RYRDPTGMYY [Peptide 6]

more active than the previous consensus peptide (16) [3]: 11 fold
Molecule: Ac-DDEPIYAELADIT-NH2 [Peptide 23]

reduction of Pim1 activity [1]: 62 fold
Molecule: RYRHPTPMYY [Peptide 7]

Km [4]: > 500 µM
Molecule: Ac-RRRYEILPTWNVY-NH2 [Peptide 13]
